The values that follow come from PMC7485388 (ACS chemical biology, 2017).

“Also recorded” adds a separate entry of the source.

For one test, the target named is T1, EphB1 T697G (Homo sapiens, UniProt P54762, T697G).
T1 sequence (P54762 18-984 T697G): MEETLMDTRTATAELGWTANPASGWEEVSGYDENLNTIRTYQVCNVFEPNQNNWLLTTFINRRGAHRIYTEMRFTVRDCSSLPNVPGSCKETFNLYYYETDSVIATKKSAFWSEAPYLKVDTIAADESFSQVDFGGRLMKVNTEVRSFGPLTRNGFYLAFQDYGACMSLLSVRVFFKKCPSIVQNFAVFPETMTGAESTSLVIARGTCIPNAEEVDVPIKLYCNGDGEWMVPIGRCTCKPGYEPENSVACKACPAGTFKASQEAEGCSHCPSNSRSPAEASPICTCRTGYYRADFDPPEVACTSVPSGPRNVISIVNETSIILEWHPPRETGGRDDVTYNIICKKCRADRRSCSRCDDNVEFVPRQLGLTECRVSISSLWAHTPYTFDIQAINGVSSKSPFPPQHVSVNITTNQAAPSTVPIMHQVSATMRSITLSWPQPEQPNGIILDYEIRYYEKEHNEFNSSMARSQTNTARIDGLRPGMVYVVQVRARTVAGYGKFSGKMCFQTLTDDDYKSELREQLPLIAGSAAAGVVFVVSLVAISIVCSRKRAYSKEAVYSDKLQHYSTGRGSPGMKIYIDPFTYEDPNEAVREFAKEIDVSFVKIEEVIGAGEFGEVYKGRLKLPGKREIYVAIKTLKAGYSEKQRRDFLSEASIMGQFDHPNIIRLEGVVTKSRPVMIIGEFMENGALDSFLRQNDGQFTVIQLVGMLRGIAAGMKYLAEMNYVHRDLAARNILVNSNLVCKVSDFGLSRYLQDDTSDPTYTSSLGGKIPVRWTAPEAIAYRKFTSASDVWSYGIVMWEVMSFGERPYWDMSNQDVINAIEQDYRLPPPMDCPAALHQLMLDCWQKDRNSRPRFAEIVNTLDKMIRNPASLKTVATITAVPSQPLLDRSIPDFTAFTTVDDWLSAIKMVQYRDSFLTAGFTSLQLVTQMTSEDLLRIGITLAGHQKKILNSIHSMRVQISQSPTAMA
Put plainly: EphB1 autophosphorylation in transfected HEK293 cells. Format: cell-based. The procedure, abridged:
(§1)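 HEK293 cells transfected with Eph kinase variants were exposed to a range of test compound concentrations. Lysate protein was quantified by BCA and normalized before Western blotting. Blots were probed for phospho-EphB, total EphB1 or EphB3, and β-actin, giving autophosphorylation relative to total receptor.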

Another test deals with EphB3 WT. The test can be described thus: EphB3 autophosphorylation in HEK293 cells co-expressing EphB3 WT. Format: cell-based, human. The following applies: 100 nM; HEK293 co-expressing EphB3 WT and EphB1 T697G; ephrin-B2 stimulation. The procedure, abridged:
as §1

In the case of `Cc1cccc(Cc2nn(C(C)(C)C)c3ncnc(N)c23)c1` [3MB-PP1], the “inhibition of the three EphB1 alleles in cells” value against EphB1 T697G (100 nM, HEK293, tested on WT, G703C, T697G) is reported as “only inhibited the analog-sensitive allele; also recorded: only inhibited EphB1^T697G”. In addition, the “autophosphorylation of EphB1 T697G” value on EphB1 T697G (100 nM, HEK293 co-expressing EphB3 WT and EphB1 T697G, ephrin-B2 stimulation) is on record as “abolished”. Moreover, the “selectivity factor between the two EphB1 mutants (T697G over G703C)” value on EphB1 T697G (in cells) is given as ~ 500. Moreover, the “autophosphorylation of EphB3 WT” value in the test on EphB3 WT was “little effect”.
